Key:
Assay type in all cases: functional, cell-based
PC-3M = assay: (§1) Cytotoxicity against human PC3M cells after 24 hrs by MTT assay
Method in brief: (§2)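 Human cancer cell lines from ATCC were seeded at 3000 cells per well and dosed 24 h after seeding across a range of concentrations. After 24 h of compound exposure, MTT was added and incubation continued another 24 h. Viability was read as absorbance at 570 nm and IC50 calculated. Paclitaxel was the positive control.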

A549 = assay: Cytotoxicity against human A549 cells after 24 hrs by MTT assay; method in brief: as §2
Bel-7402 = assay: Cytotoxicity against human Bel7402 cells after 24 hrs by MTT assay; method in brief: as §2
HCT-8 = assay: Cytotoxicity against human HCT8 cells after 24 hrs by MTT assay; method in brief: as §2
[1] = as §1; settings: PC-3M; method in brief: as §2

| SMILES | Activity (PC-3M) | Activity (A549) | Activity (Bel-7402) | Activity (HCT-8) | IC50 [1] [µM] | IC50 (HCT-8; HCT-8, 24 h) [µM] |
| --- | --- | --- | --- | --- | --- | --- |
| C=C(C=O)[C@@]1(O)C[C@H](OC(C)=O)C(CO)=C1C=O | Not toxic | Not toxic | Not toxic | Not toxic |  |  |
| C=C1[C@H]2OC(=O)[C@H]3[C@@H]1C[C@H](O)[C@@]3(C)O2 | Not toxic | Not toxic | Not toxic | Not toxic |  |  |
| C=C1[C@H]2OC[C@H]3[C@@H]1C[C@H](O)[C@@]3(C)O2 | Not toxic | Not toxic | Not toxic | Not toxic |  |  |
| CO[C@@H]1O[C@]2(C)[C@@H](O)C[C@@H]3[C@H]1COC(=O)[C@@H]32 | Not toxic | Not toxic | Not toxic | Not toxic |  |  |
| CO[C@H]1OC(=O)[C@H]2[C@@H]3C[C@H](O)[C@@]2(C)OC[C@H]13 | Not toxic | Not toxic | Not toxic | Not toxic |  |  |
| C=C1COC(=O)[C@H]2[C@@H]1C[C@H](O)[C@@]2(C)O | Not toxic | Not toxic | Not toxic | Not toxic |  |  |
| C=C1[C@H]2O[C@@H](O)[C@H]3[C@@H]1C[C@H](O)[C@@]3(C)O2 | Not toxic | Not toxic | Not toxic | Not toxic |  |  |
| C=C(C=O)[C@H]1C[C@H](O)[C@@](C)(O)[C@H]1C(=O)OC | Not toxic | Not toxic | Not toxic | Not toxic |  |  |
| C[C@@H]1COC(=O)[C@H]2[C@@H]1C[C@H](O)[C@@]2(C)O | Not toxic | Not toxic | Not toxic | Not toxic |  |  |
| C[C@]12O[C@@H]3OC(=O)[C@H]1[C@H](C[C@@H]2O)[C@H]3CO | Not toxic | Not toxic | Not toxic | Not toxic |  |  |
| C=C1CO[C@@]2(CO)C(CO)=CC[C@H]12 | Not toxic | Not toxic | Not toxic | Not toxic |  |  |
| C=C(CO)[C@H]1C[C@H](O)[C@@](C)(O)[C@H]1CO | Not toxic | Not toxic | Not toxic | Not toxic |  |  |
| C[C@H]1COC(=O)[C@H]2[C@@H]1C[C@H](O)[C@@]2(C)O | Not toxic | Not toxic | Not toxic | Not toxic |  |  |
| COc1cc(C[C@H]2CO[C@H](c3ccc(O)c(OC)c3)[C@H]2COC(=O)CC(C)C)ccc1O [(+)-9'-ISOVALEROXYLARICIRESINOL] |  | Not toxic | Not toxic |  | 8.1 | 5.3 |

— ChEMBL document CHEMBL1157057, “Iridoids and lignans from Valeriana jatamansi” (J Nat Prod, 2010)
